According to paper PMC12722729 (Scientific Reports, 2025):
Several values for one entry are separate records, joined by “and”; a condition that tells them apart may be missing. Identical values can stand only once. Like-named read-outs stand apart in the source and are kept apart here.

What was measured:
Jurkat cells [1] = test: MTT cytotoxicity assay, Jurkat cells; assay type: cell-based, human; conditions: 24 h, read-out: IC50 for Jurkat cell proliferation
Summary of the method: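 Jurkat E6-1 cells were grown in RPMI-1640 with L-glutamine, 10% FBS and 1% penicillin-streptomycin at 37 °C and 5% CO2. The test compound was diluted 1:2 serially in medium from a top concentration of 10 or 5 µM. Cells at a final 1 × 10⁶ cells/mL were exposed for 24 h. MTT was added (final 0.45 mg/mL) for 4 h at 37 °C, formazan was dissolved in DMSO, and OD was read at 570 nm. IC50 was taken as 50% growth inhibition. Three independent experiments, mean ± SEM.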

Jurkat cells [2] = test: Annexin V-FITC/propidium iodide labelling; assay type: cell-based, human; conditions: 24 h, each compound at its IC50, mean ± SEM
Summary of the method: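 Cells were spun at 220 x g for 5 min at 4 °C and washed in chilled PBS. They were stained with Annexin V-FITC in binding buffer for 13 min at room temperature in the dark, then with PI for 2 min. Samples were diluted in binding buffer and analysed by flow cytometry.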

WIL2-NS cells = test: MTT cytotoxicity and selectivity index, WIL2-NS cells; assay type: cell-based, human; conditions: IC50 WIL2-NS compared to IC50 Jurkat
caspase-3 = test: CaspGLOW active caspase staining, caspase-3; assay type: cell-based, human; conditions: Jurkat, OC2 at IC50, 4 h
Summary of the method: (§1)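 Jurkat E6-1 cells in RPMI-1640 with 10% FBS at 1 × 10⁶ cells/mL were exposed to the test compound for 2 or 4 h. Cells were washed, resuspended in fresh medium and stained 1 h at 37 °C with a FITC-conjugated inhibitor: IETD-FMK (caspase-8), LEHD-FMK (caspase-9) or DEVD-FMK (caspase-3). After washing, cells were read by flow cytometry. Mean ± SEM of 3 replicates; ANOVA/Tukey versus untreated.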

Jurkat cells [3] = test: DHE staining, intracellular ROS; assay type: cell-based, human; conditions: OC2 at IC50, 1-6 h
[4] = cited from earlier work
caspase-9 = test: CaspGLOW active caspase staining, caspase-9; assay type: cell-based, human; conditions: Jurkat, OC2 at IC50, 2 and 4 h
Summary of the method: as §1

Jurkat cells [5] = test: Cell cycle checkpoint analysis; assay type: cell-based, human; conditions: OC2 at IC50, 2 and 4 h
caspase-8 = test: CaspGLOW active caspase staining, caspase-8; assay type: cell-based, human; conditions: Jurkat, OC2 at IC50, 2 and 4 h
Summary of the method: as §1

Jurkat cells [6] = test: NAC pre-treatment followed by Annexin V-FITC/PI; assay type: cell-based, human; conditions: 20 or 50 µM NAC 1 h, then OC2 at IC50 24 h
Jurkat cells [7] = test: TMRE staining, mitochondrial membrane potential; assay type: cell-based, human
p21 = test: Western blot, p21; assay type: cell-based, human; conditions: Jurkat, OC2 at IC50, 0.5-6 h
Summary of the method: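 Jurkat cells at 1 × 10⁶ cells/mL were treated for 0.5 to 6 h, then washed in ice-cold PBS and lysed in RIPA buffer (spun 13500 rpm, 30 min, 4 °C). Protein was measured by Bradford assay and 25 µg per lane run on SDS-PAGE, then transferred to PVDF. Blots were blocked in 5% BSA/TBS-T for 1.5 h, given primary antibody overnight at 4 °C and HRP anti-rabbit for 1 h, then detected by ECL. β-actin served as loading control; band intensity is in arbitrary units, n = 3.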

K562 cells = conditions: cited from earlier work
cleaved-PARP = test: Western blot, cleaved-PARP; assay type: cell-based, human; conditions: Jurkat, OC2 at IC50, 0.5-6 h
Summary of the method: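 Jurkat cells (1 × 10⁶ cells/mL) were treated with the test compound at its IC50 for 0.5–6 h. Cells were washed in ice-cold PBS and lysed in RIPA, and lysates were cleared at 13500 rpm for 30 min at 4 °C; protein was measured by Bradford. 25 µg per lane was run on SDS-PAGE and transferred to PVDF. Membranes were blocked in 5% BSA/TBS-T for 1.5 h, given primary antibody overnight at 4 °C and HRP anti-rabbit for 1 h, and developed by ECL. β-actin served as loading control. Three independent replicates, arbitrary units, mean ± SEM.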

Which IC50 (Jurkat cells [1]; Homo sapiens, Jurkat) does the source give for `COc1cc([C@@H]2c3cc4c(cc3[C@@H](O[C@@H]3O[C@@H]5CO[C@@H](C)O[C@H]5[C@H](O)[C@H]3O)[C@H]3COC(=O)[C@H]23)OCO4)cc(OC)c1O` [ETO, Etoposide, reference compound] here?
The IC50 was 870 ± 60 nM.

What does the source list for `CC(C)N(C(=S)[S][Sn]([S]C(=S)N(C(C)C)C(C)C)([c]1ccccc1)[c]1ccccc1)C(C)C` [OC1, Diphenyltin(IV) diisopropyl dithiocarbamate]?
IC50 (Jurkat cells [1]; MTT, mean ± S.E.M): 7100 ± 600 nM; Percentage of apoptotic events (Jurkat cells [2]): 68.1 ± 4.2%; Selectivity index (SI) (WIL2-NS cells): 0.37

Which results are given for `CCN(CC)C(=S)[S][Sn]([c]1ccccc1)([c]1ccccc1)[c]1ccccc1` [OC5, Triphenyltin(IV) diethyldithiocarbamate]?
IC50 (Jurkat cells [1]; MTT, mean ± S.E.M): 350 ± 10 nM; Percentage of apoptotic events (Jurkat cells [2]): 73.4 ± 4.8%; Selectivity index (SI) (WIL2-NS cells): 0.57

With `C=CCN(CC=C)C(=S)[S][Sn]([S]C(=S)N(CC=C)CC=C)([c]1ccccc1)[c]1ccccc1` [OC3, Diphenyltin(IV) diallyl dithiocarbamate] as the compound, how does the IC50 (Jurkat cells [1]; MTT, mean ± S.E.M) read?
Its IC50 is 2800 ± 130 nM.

What about the “Percentage of apoptotic events” value (Jurkat cells [2]) of the same compound?
Its value is 86.7 ± 2.9%.

And the “Selectivity index (SI)” value (WIL2-NS cells)?
The value was 0.42.

Which results are given for `C=CCN(CC=C)C(=S)[S][Sn]([c]1ccccc1)([c]1ccccc1)[c]1ccccc1` [OC4, Triphenyltin(IV) diallyl dithiocarbamate]?
IC50 (Jurkat cells [1]; MTT, mean ± S.E.M): 200 ± 10 nM; Percentage of apoptotic events (Jurkat cells [2]): 84.5 ± 5.3%; Selectivity index (SI) (WIL2-NS cells): 1

For `CC(C)N(C(=S)[S][Sn]([c]1ccccc1)([c]1ccccc1)[c]1ccccc1)C(C)C` [OC2, Triphenyltin(IV) diisopropyl dithiocarbamate], which Caspase-3 positive cells (caspase-3) is on record?
Its Caspase-3 positive cells is “significant increase in caspase-3 positive cells”.

And the “Intracellular ROS production” value (Jurkat cells [3])?
Its value is “time-dependent increase in ROS production”.

What about the “Predicted CaCo2 permeability / intestinal absorption” value ([4]; ADMETlab prediction) of the same compound?
Its value is “might possess good intestinal absorption”.

What about the “Inhibition of major CYP450 enzymes (predicted)” value ([4]; in silico) of the same compound?
The value was “predicted not to inhibit any major CYP450 enzymes”.

And the “Mutagenic and carcinogenic potential (predicted)” value ([4]; in silico)?
The value was “may lack mutagenic and carcinogenic potential”.

And the “P-gp substrate or inhibitor (predicted)” value ([4]; in silico)?
The value was “unlikely to be a substrate or inhibitor of P-gp”.

And the “Skin sensitization or liver injury (predicted)” value ([4]; in silico)?
The value was “might not cause skin sensitization or liver injury”.

What about the IC50 (Jurkat cells [1]; MTT, mean ± S.E.M) of the same compound?
Its IC50 is 100 ± 10 nM.

What about the “Cells with active caspase-9” value (caspase-9) of the same compound?
Its value is “steadily increased from 2 to 4 h post-treatment”.

And the “Percentage of apoptotic events” value (Jurkat cells [2])?
The value was 55.6 ± 5.0% and 55% and 55.6 ± 4.95%.

What about the Cell cycle distribution (Jurkat cells [5]) of the same compound?
Its Cell cycle distribution is “halted the Jurkat cell cycle in the G0/G1 phase”.

And the Caspase-8 activation (caspase-8)?
The Caspase-8 activation was “remained unchanged compared to the control up to 4 h”.

And the “Apoptotic cells after NAC pre-treatment” value (Jurkat cells [6])?
The value was “significantly decreased the number of apoptotic cells”.

What about the “TMRE-negative cells (loss of ΔΨm)” value (Jurkat cells [7]; OC2 at IC50, 1 h) of the same compound?
The value was “slight increase in TMRE-negative cells”.

What about the “TMRE-negative cells (loss of ΔΨm)” value (Jurkat cells [7]; OC2 at IC50, 2 h) of the same compound?
Its value is 33.0 ± 4.5%.

And the “TMRE-negative cells (loss of ΔΨm)” value (Jurkat cells [7]; OC2 at IC50, 4 h)?
The value was 37.4 ± 2.4%.

And the “TMRE-negative cells (loss of ΔΨm)” value (Jurkat cells [7]; OC2 at IC50, 6 h)?
The value was 43.2 ± 5.5%.

What about the p21 protein expression (p21) of the same compound?
Its p21 protein expression is “statistically significant (p < 0.05) at later time points (4 and 6 h)”.

And the “ROS levels, K562” value (K562 cells; IC50 dose, 6 h)?
Its value is “substantial elevation in ROS levels (p < 0.05)”.

And the “Apoptotic cells, K562” value (K562 cells; at IC50 concentration)?
The value was 57.1 ± 4.5%.

And the “Cell cycle progression, K562” value (K562 cells)?
The value was “blocking cell cycle progression at the S phase checkpoint”.

And the “Selectivity index (SI), K562 cells” value (K562 cells)?
The value was 1.

And the IC50 (K562 cells; read-out: IC50 (inhibiting 50% of cell growth), K562 cells)?
The IC50 was 550 nM.

What about the “Selectivity index (SI)” value (WIL2-NS cells) of the same compound?
Its value is 5.5.

What about the Cleaved-PARP protein expression (cleaved-PARP) of the same compound?
The Cleaved-PARP protein expression was “marked rise (p < 0.05) at 6 h”.
